Type in all cases: functional
What all share (conditions): read-out: IZ

Assay [1] has as its system Escherichia coli. Briefly: Antibacterial activity against Escherichia coli MTCC 119 assessed as inhibition of bacterial growth at 50 uM measured after 48 hrs by agar well diffusion method. A general note: Agar diffusion results depend on both activity and mobility in agar.
Assay [2] has as its system Enterococcus faecalis. The experiment in a line: Antibacterial activity against Enterococcus faecalis MTCC 439 assessed as inhibition of bacterial growth at 50 uM measured after 48 hrs by agar well diffusion method.
For assay [3], the system named is Escherichia coli. Briefly: Antibacterial activity against clinically isolated Escherichia coli RBRJ013 assessed as inhibition of bacterial growth at 50 uM measured after 48 hrs by agar well diffusion method.
Assay [4] concerns Staphylococcus aureus. Briefly: Antibacterial activity against Staphylococcus aureus MTCC 740 assessed as inhibition of bacterial growth at 50 uM measured after 48 hrs by agar well diffusion method.
Assay [5] concerns Klebsiella pneumoniae. The experiment in a line: Antibacterial activity against Klebsiella pneumoniae MTCC 109 assessed as inhibition of bacterial growth at 50 uM measured after 48 hrs by agar well diffusion method.
In the next assay the test system is Acinetobacter baumannii. Briefly: Antibacterial activity against clinically isolated Acinetobacter baumannii RBRJ027 assessed as inhibition of bacterial growth at 50 uM measured after 48 hrs by agar well diffusion method.
The test system of the next assay is Enterobacter cloacae. The experiment in a line: Antibacterial activity against clinically isolated Enterobacter cloacae RBRJ017 assessed as inhibition of bacterial growth at 50 uM measured after 48 hrs by agar well diffusion method.
In another assay the test system is Pseudomonas aeruginosa. Briefly: Antibacterial activity against Pseudomonas aeruginosa MTCC 424 assessed as inhibition of bacterial growth at 50 uM measured after 48 hrs by agar well diffusion method.
In assay [6] the test system is Staphylococcus aureus. The experiment in a line: Antibacterial activity against clinically isolated Staphylococcus aureus RBRJ010 assessed as inhibition of bacterial growth at 50 uM measured after 48 hrs by agar well diffusion method.
For assay [7], the system named is Staphylococcus epidermidis. Briefly: Antibacterial activity against Staphylococcus epidermidis MTCC 435 assessed as inhibition of bacterial growth at 50 uM measured after 48 hrs by agar well diffusion method.
Assay [8] relates to Klebsiella pneumoniae. The experiment in a line: Antibacterial activity against clinically isolated Klebsiella pneumoniae RBRJ019 assessed as inhibition of bacterial growth at 50 uM measured after 48 hrs by agar well diffusion method.
The subject of assay [9] is Klebsiella pneumoniae. Briefly: Antibacterial activity against clinically isolated Klebsiella pneumoniae RBRJ024 assessed as inhibition of bacterial growth at 50 uM measured after 48 hrs by agar well diffusion method.
Assay [10] has as its system Enterococcus faecalis. The experiment in a line: Antibacterial activity against clinically isolated Enterococcus faecalis RBRJ015 assessed as inhibition of bacterial growth at 50 uM measured after 48 hrs by agar well diffusion method.
Assay [11] relates to Staphylococcus aureus. Briefly: Antibacterial activity against Methicillin-resistant Staphylococcus aureus ATCC 33591 assessed as inhibition of bacterial growth at 50 uM measured after 48 hrs by agar well diffusion method. Put shortly:
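Agar well diffusion on Mueller Hinton agar seeded with bacteria at 0.5 McFarland. […] Incubated 48 h at 37 °C aerobically; zone of inhibition diameter (mm) measured. Triplicate.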

The test system of assay [12] is Staphylococcus aureus. The experiment in a line: Antibacterial activity against clinically isolated Methicillin-resistant Staphylococcus aureus assessed as inhibition of bacterial growth at 50 uM measured after 48 hrs by agar well diffusion method.
In assay [13] the test system is Escherichia coli. The experiment in a line: Antibacterial activity against clinically isolated Escherichia coli RBRJ005 assessed as inhibition of bacterial growth at 50 uM measured after 48 hrs by agar well diffusion method.

With `Cc1ccc(C(C)C)c(OCc2cn(CCN3C(=O)C(=O)c4cc(Br)ccc43)nn2)c1`, the zone of inhibition at 50 µM worked out at 12.5 mm in the assay on Escherichia coli [1]; 13.6 mm in the assay on Enterococcus faecalis [2]; 13.2 mm with Escherichia coli [3]; 16.2 mm in the assay on Staphylococcus aureus [4]; 13.2 mm in the assay with Klebsiella pneumoniae [5]; 12.5 mm with Acinetobacter baumannii. Besides, the zone of inhibition at 50 µM was 13.3 mm in the assay with Enterobacter cloacae; 14 mm in the assay with Pseudomonas aeruginosa; 16.4 mm with Staphylococcus aureus [6]; 15.3 mm in [7]; 11.2 mm with Klebsiella pneumoniae [8]; 12.3 mm with Klebsiella pneumoniae [9]. Besides, the zone of inhibition at 50 µM with Enterococcus faecalis [10] came out at 12.4 mm; in the assay with Staphylococcus aureus [11], 13.3 mm; with Staphylococcus aureus [12], 14.2 mm; with Escherichia coli [13], 12.5 mm.

As to `Cc1ccc(C(C)C)c(OCc2cn(CCN3C(=O)C(=O)c4cc(I)ccc43)nn2)c1`, the zone of inhibition at 50 µM with Escherichia coli [1] turned out to be 11.3 mm; in the assay with Enterococcus faecalis [2], 12.2 mm; in the assay with Escherichia coli [3], 11.3 mm; with Staphylococcus aureus [4], 15.2 mm; in the assay on Klebsiella pneumoniae [5], 12.7 mm; in the assay with Acinetobacter baumannii, 12.1 mm. In addition, the zone of inhibition at 50 µM was found to be 13.1 mm in the assay with Enterobacter cloacae; 10.4 mm with Pseudomonas aeruginosa; 14.1 mm in the assay on Staphylococcus aureus [6]; 13.4 mm in assay [7]; 11.6 mm in the assay with Klebsiella pneumoniae [8]; 12.2 mm in the assay with Klebsiella pneumoniae [9]. In addition, the zone of inhibition at 50 µM in the assay on Enterococcus faecalis [10] amounted to 12.9 mm; in the assay on Staphylococcus aureus [11] it was 13.1 mm; in the assay with Staphylococcus aureus [12] it was 13.2 mm; in the assay on Escherichia coli [13], 10.3 mm.

With `Cc1ccc(C(C)C)c(OCc2cn(CCCCN3C(=O)C(=O)c4cc(I)ccc43)nn2)c1`, the zone of inhibition at 50 µM amounted to 10.2 mm in the assay on Escherichia coli [1]; 10.1 mm with Enterococcus faecalis [2]; 10.9 mm in the assay with Escherichia coli [3]; 16.9 mm in the assay on Staphylococcus aureus [4]; 12.2 mm in the assay on Klebsiella pneumoniae [5]; 10.1 mm with Acinetobacter baumannii. The zone of inhibition at 50 µM in the assay with Enterobacter cloacae is 10.2 mm; with Pseudomonas aeruginosa, 10.6 mm; with Staphylococcus aureus [6], 11.9 mm; in [7], 13.5 mm; in the assay on Klebsiella pneumoniae [8] it was 10.7 mm; with Klebsiella pneumoniae [9] it was 10.1 mm. The zone of inhibition at 50 µM with Enterococcus faecalis [10] amounted to 11.2 mm; in the assay with Staphylococcus aureus [11], 14 mm; with Staphylococcus aureus [12] it was 13.5 mm; with Escherichia coli [13], 10.4 mm.

As to `Cc1ccc(C(C)C)c(OCc2cn(CCCCN3C(=O)C(=O)c4cc(Br)ccc43)nn2)c1`, the zone of inhibition at 50 µM with Escherichia coli [1] stood at 11.1 mm; with Enterococcus faecalis [2], 10.3 mm; in the assay with Escherichia coli [3] it was 11 mm; in the assay with Staphylococcus aureus [4], 18.1 mm; with Klebsiella pneumoniae [5], 13.5 mm; in the assay on Acinetobacter baumannii, 10.7 mm. In addition, the zone of inhibition at 50 µM was determined as 11.1 mm with Enterobacter cloacae; 11.3 mm in the assay on Pseudomonas aeruginosa; 11.2 mm with Staphylococcus aureus [6]; 14.2 mm in [7]; 11.4 mm in the assay with Klebsiella pneumoniae [8]; 10.9 mm in the assay on Klebsiella pneumoniae [9]. The zone of inhibition at 50 µM with Enterococcus faecalis [10] was determined as 13.8 mm; with Staphylococcus aureus [11], 13.1 mm; in the assay with Staphylococcus aureus [12], 13.5 mm; in the assay on Escherichia coli [13], 11.8 mm.

As for `COc1ccc2c(c1)C(=O)C(=O)N2CCCCn1cc(COc2cc(C)ccc2C(C)C)nn1`, the zone of inhibition at 50 µM in the assay on Escherichia coli [1] came to 14.4 mm; in the assay on Enterococcus faecalis [2], 11.2 mm; in the assay on Escherichia coli [3] it was 11.3 mm; in the assay with Staphylococcus aureus [4] it was 19 mm; with Klebsiella pneumoniae [5] it was 14.7 mm; in the assay on Acinetobacter baumannii it was 10.2 mm. For the same compound, the zone of inhibition at 50 µM with Enterobacter cloacae came out at 10.9 mm; in the assay on Pseudomonas aeruginosa, 11.3 mm; in the assay on Staphylococcus aureus [6], 13.2 mm; in assay [7], 12.6 mm; in the assay on Klebsiella pneumoniae [8], 12.2 mm; in the assay on Klebsiella pneumoniae [9], 11.3 mm. For the same compound, the zone of inhibition at 50 µM came out at 13.2 mm with Enterococcus faecalis [10], 13.2 mm with Staphylococcus aureus [11], 15.2 mm in the assay with Staphylococcus aureus [12] and 14.2 mm with Escherichia coli [13].

In the case of `Cc1ccc(C(C)C)c(OCc2cn(CCN3C(=O)C(=O)c4cc(Cl)ccc43)nn2)c1`, the zone of inhibition at 50 µM in the assay on Escherichia coli [1] was 13.6 mm; in the assay with Enterococcus faecalis [2], 11.2 mm; in the assay on Escherichia coli [3] it was 13.1 mm; with Staphylococcus aureus [4], 19.3 mm; with Klebsiella pneumoniae [5] it was 15.1 mm; in the assay with Acinetobacter baumannii, 12 mm. For the same compound, the zone of inhibition at 50 µM with Enterobacter cloacae came out at 14.2 mm; in the assay on Pseudomonas aeruginosa, 14.1 mm; in the assay on Staphylococcus aureus [6], 19.6 mm; in [7], 16.2 mm; with Klebsiella pneumoniae [8], 15.2 mm; with Klebsiella pneumoniae [9], 13.6 mm. Further, the zone of inhibition at 50 µM with Enterococcus faecalis [10] is 15.2 mm; with Staphylococcus aureus [11], 14.6 mm; with Staphylococcus aureus [12], 14.3 mm; in the assay on Escherichia coli [13], 13.2 mm.

On to `Cc1ccc(C(C)C)c(OCc2cn(CCCCN3C(=O)C(=O)c4cc(Cl)ccc43)nn2)c1`, for which the zone of inhibition at 50 µM in the assay with Escherichia coli [1] worked out at 10.3 mm; in the assay with Enterococcus faecalis [2], 11.2 mm; in the assay on Escherichia coli [3] it was 11.4 mm; in the assay on Staphylococcus aureus [4], 18.4 mm; in the assay on Klebsiella pneumoniae [5], 13.2 mm; with Acinetobacter baumannii it was 11.1 mm. Besides, the zone of inhibition at 50 µM with Enterobacter cloacae was 11.5 mm; in the assay on Pseudomonas aeruginosa, 12.4 mm; in the assay with Staphylococcus aureus [6], 12.6 mm; in assay [7] it was 14.3 mm; in the assay with Klebsiella pneumoniae [8], 12.3 mm; in the assay with Klebsiella pneumoniae [9] it was 10.3 mm. Besides, the zone of inhibition at 50 µM in the assay on Enterococcus faecalis [10] is 13.4 mm; with Staphylococcus aureus [11], 13.6 mm; with Staphylococcus aureus [12] it was 14.2 mm; with Escherichia coli [13], 12.3 mm.

On to `Cc1ccc(C(C)C)c(OCc2cn(CCCCN3C(=O)C(=O)c4cc(C)ccc43)nn2)c1`, for which the zone of inhibition at 50 µM was 15.5 mm with Escherichia coli [1]; 12.4 mm in the assay on Enterococcus faecalis [2]; 11.4 mm with Escherichia coli [3]; 19.5 mm in the assay on Staphylococcus aureus [4]; 15.4 mm in the assay on Klebsiella pneumoniae [5]; 10.4 mm in the assay on Acinetobacter baumannii. The zone of inhibition at 50 µM in the assay on Enterobacter cloacae turned out to be 11.6 mm; with Pseudomonas aeruginosa, 12.9 mm; in the assay on Staphylococcus aureus [6], 14.6 mm; in assay [7], 11.4 mm; with Klebsiella pneumoniae [8], 13.2 mm; with Klebsiella pneumoniae [9], 12.2 mm. The zone of inhibition at 50 µM came to 15.3 mm in the assay with Enterococcus faecalis [10], 14.2 mm in the assay on Staphylococcus aureus [11], 15.8 mm in the assay on Staphylococcus aureus [12] and 13.1 mm in the assay on Escherichia coli [13].

Regarding `Cc1ccc(C(C)C)c(OCc2cn(CCCCN3C(=O)C(=O)c4cc(F)ccc43)nn2)c1`, the zone of inhibition at 50 µM with Escherichia coli [1] was 11.2 mm; in the assay with Enterococcus faecalis [2] it was 10 mm; in the assay on Escherichia coli [3] it was 11.1 mm; in the assay with Staphylococcus aureus [4], 19.2 mm; in the assay on Klebsiella pneumoniae [5], 14.4 mm; with Acinetobacter baumannii, 11.8 mm. Moreover, the zone of inhibition at 50 µM in the assay on Enterobacter cloacae is 12.5 mm; with Pseudomonas aeruginosa, 12.2 mm; in the assay with Staphylococcus aureus [6] it was 12.2 mm; in assay [7], 15.1 mm; with Klebsiella pneumoniae [8] it was 13.2 mm; with Klebsiella pneumoniae [9], 11.3 mm. For the same compound, the zone of inhibition at 50 µM in the assay with Enterococcus faecalis [10] was 14.6 mm; with Staphylococcus aureus [11] it was 16.4 mm; in the assay with Staphylococcus aureus [12], 16.2 mm; in the assay with Escherichia coli [13], 12.2 mm.

These data come from ChEMBL document CHEMBL5357047, “The development of thymol-isatin hybrids as broad-spectrum antibacterial agents with potent anti-MRSA activity” (RSC Med Chem, 2024).
